Pemphigus Ab inh = inhibitors of pemphigus antibody binding to DSG3, primary screen, biochemical, bead-based, flow cytometry, scFv-GFP | binding (percent of control), % at 10 µM | Desmoglein-3 (Homo sapiens), P32926 | 310,000 tested, 0.48% active | DSG3-coupled beads, scFv-anti-DSG3-GFP binding; stronger effect = lower value;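 active = binding more than 3 SD below its plate's average and above zero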;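 note: hits lower antibody fragment binding to DSG3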
MEKK2mut PB1 HTS = MEK5 binding signal on mutant MEKK2 PB1, primary screen, biochemical, multiplex bead flow cytometry, Alexa488-MEK5. Alexa488-MEK5 binding to MEKK2 mutant. percent response, % at 10 µM. 290,000 tested, 0.35% active; in the data active = percent response above about 24%, passing the limit was not always enough
MEKK2wt PB1 HTS = modulators of MEK5 binding to wildtype MEKK2, primary screen, biochemical, multiplex bead flow cytometry, Alexa488-MEK5. Alexa488-MEK5 binding to MEKK2 WT; actives lie on both sides. 290,000 tested, 1.1% active. binding response (% of control), % at 10 µM. AID 1531, 2009; in the data active = binding response below about 67% or above about 130%
Apaf-1 inh = inhibitors of human Apaf-1 apoptosome, primary screen, biochemical, DEVD-Rh110 fluorescence, uHTS. Apoptotic protease-activating factor 1 (Homo sapiens), O14727. reconstituted apoptosome caspase-3 activity. inhibition, % at 20 µM. 330,000 tested, 0.71% active. AID 489030, 2010; active = inhibition of at least 40% at 20 µM;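 note: plate controls were DMSO wells for no effect and DEVD-CHO caspase inhibitor wells for full effect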
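detection = Rh110 fluorescence intensity | test system = biochemical Apaf-1 apoptosome reconstitution | also added = cytochrome c and DEVD-Rh110 substrate | schedule = 30 min plus 50 min, RT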
MEKK3 PB1 HTS = modulators of MEKK3-MEK5 PB1 binding, primary screen, biochemical, wildtype MEKK3, multiplex bead flow cytometry, Alexa488-MEK5; 290,000 tested, 1.4% active; binding response (% of control), % at 10 µM; Mitogen-activated protein kinase kinase kinase 3 (Homo sapiens), Q99759; bead-based flow cytometry, Alexa488-MEK5 binding to MEKK3; actives lie on both sides; 0 = blocked by unlabeled MEK5, 100 = vehicle;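 active = binding response more than 3 SD above or below the average of its plate-row segment, actives on both sides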;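 note: Alexa488 bead fluorescence after subtracting the streptavidin-only scavenger bead signal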
UBC13 polyUb = UBC13 polyubiquitin chain formation inhibitors, primary screen, biochemical, TR-FRET, uHTS | inhibition, % at 20 µM | Ubiquitin-conjugating enzyme E2 N (Homo sapiens), P61088 | 330,000 tested, 0.47% active | AID 485273, 2010; in the data active = inhibition above about 45%, passing the limit was not always enough
MEKK2wt confirm = modulators of MEK5 binding to wildtype MEKK2, confirmation, biochemical, single concentration, multiplex bead flow cytometry; 5,900 tested, 2.4% active; binding response (% of control), % at 10 µM; shares compounds with MEKK3 PB1 HTS; Alexa488-MEK5 binding to MEKK2 WT; actives lie on both sides; AID 1892, 2009; in the data active = binding response below about 16% or above about 210%; inactive = in between
MEKK2mut-MEK5 = mutant MEKK2 PB1-MEK5 binding signal retest – biochemical, single concentration, multiplex bead flow cytometry, confirmation; shares compounds with MEKK3 PB1 HTS; Alexa488-MEK5 binding to MEKK2 mutant; percent response, % at 10 µM; 5,900 tested, 2% active; AID 1893, 2009; in the data active = percent response mostly above about 71%, no sharp cut-off; inactive = mostly below about 38%;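 note: higher means compound restores mutant binding toward wildtype level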
MEKK3 confirm = MEKK3 wild-type PB1 binding to MEK5, inhibitors, confirmation, biochemical, bead multiplex flow cytometry, single concentration, wildtype | binding response (% of control), % at 10 µM | 5,900 tested, 1.8% active | Alexa488-MEK5 binding to MEKK3; stronger effect = lower value | shares compounds with MEKK3 PB1 HTS;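 active = binding response below 72% of control, or above a set upper limit, though filed actives all read lower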;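 note: 100% = DMSO only wells and 0% = binding blocked by excess unlabeled MEK5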
An asterisk follows results filed as active; . = no result shown; [ ] = remark or other dose. A selection: hits, their analogues and other compounds. The true share with any hit is near 3.2%.

SMILES | Pemphigus Ab inh | MEKK2mut PB1 HTS | MEKK2wt PB1 HTS | Apaf-1 inh | MEKK3 PB1 HTS | UBC13 polyUb | MEKK2wt confirm | MEKK2mut-MEK5 | MEKK3 confirm
COc1ccc(S(=O)(=O)N2CCCCC2)cc1NC(=O)c1ccc(N2CCCC2=O)cc1 | 108 | . | . | 8 | . | -2 | . | . | .
O=C(COC(=O)/C=C/c1cccc(Cl)c1)NCCC1=CCCCC1 | 94 | 2 | 109 | -3 | 130* | 6 | 103 | 3 | 104
CCN(CC)CCCN(C(=O)c1cccc(C)c1)c1nc(-c2ccc(OC)cc2)cs1 | 120 | 14 | 143* | 17 | 106 | 22 | 151 | 22 | 106
COc1ccc(N(C)S(=O)(=O)c2cccc(C(=O)OCC(=O)c3c(N)n(C)c(=O)n(C)c3=O)c2)cc1 | 90 | . | . | 1 | . | 18 | . | . | .
CCN(CC(=O)NCCCN1CCOCC1)S(=O)(=O)c1ccc(F)cc1 | 103 | -3 | 99 | 3 | 101 | 3 | . | . | .
COC(=O)[C@@]12CCCCN1[C@H](c1ccc(-c3ccc4c(c3)OCO4)cc1)[C@H]1C(=O)N(C)C(=O)[C@H]12 | 102 | . | . | 22 | . | 1 | . | . | .
COc1ccc(C(CC(=O)c2ccc(O)cc2)S(=O)(=O)c2ccc(C)cc2)cc1 (stereo not drawn) | 124 | -18 | 37*[inhibitor] | -64 | 26*[inhibitor] | 3 | 98 | -4 | 99
O=c1c(C=NCc2cccnc2)c(C(F)(F)F)[nH]n1-c1nc2ccccc2s1 | 98 | 275* | . | 3 | 95 | -2 | 96 | -1 | 101
CCOC(=O)Cc1csc(NC(=O)COc2ccc(OC)cc2)n1 | 104 | 5 | 99 | 2 | 99 | 5 | . | . | .
COC(=O)C(OC(=O)c1ccccc1)C(C)Br (stereo not drawn) | 102 | . | . | 3 | . | 4 | . | . | .
CC12CCC(=O)N1C(C(=O)OCC(=O)Nc1ccc(S(N)(=O)=O)cc1)CS2 (stereo not drawn) | . | 10 | 49*[inhibitor] | 14 | 104 | -10 | 100 | -5 | 99
O=C(Nc1cccc(-c2nn[nH]n2)c1)c1csc2c1CCCC2 | 102 | 9 | 103 | 0 | 104 | -9 | . | . | .
O=c1c2c3c(sc2nc2n1CCCCC2)CCC3 | 98 | -3 | 102 | -6 | 100 | 16 | . | . | .
COc1cc(/C=C/C(=O)Nc2ccncc2)cc(OC)c1OC | 106 | 0 | 106 | 2 | 146* | 0 | 112 | 3 | 106
CCOc1ccc(NC(=O)CSc2nc3c([nH]c4ccccc43)c(=O)n2C)cc1 | 104 | 0 | 103 | -18 | 103 | -7 | . | . | .
CCOc1ccc(OCCCCOc2ccccc2C(C)=O)cc1 | . | 3 | 111 | 9 | 104 | 16 | . | . | .
Cc1cc(C(=O)N/N=C/c2cc(N=Nc3ccccc3)ccc2O)n[nH]1 | . | -4 | 66 | . | 38*[inhibitor] | . | 79 | -16 | 86
COc1ccc(NCc2cc3ccccc3[nH]c2=O)cc1 | 119 | 5 | 106 | 15 | 103 | -36 | . | . | .
Cc1nc2c(C)cccn2c1C(=O)N/N=C/c1ccccc1[N+](=O)[O-] | 108 | 7 | 101 | 2 | 104 | -8 | . | . | .
O=C(C1CCN(CCc2ccccc2)CC1)N1CCOCC1 | 101 | . | . | . | . | . | . | . | .
CCN(CC)c1ccc2cc(-c3nc(-c4ccc(OC)cc4)cs3)c(=O)oc2c1 | . | 289* | 232* | -1 | 183* | -63 | 52 | -44 | 60*
CCN(CC(=O)NC(C)(C)C)C(=O)CCl | 128 | 0 | 104 | -2 | 136* | -2 | 99 | -2 | 99
CCc1ccc(Nc2n[n+](-c3ccccc3)c(-c3ccc(OCc4ccccc4)cc3)s2)cc1 | 101 | 107* | 220* | 22 | 111 | -35 | 209* | 82* | 114
N=c1oc2ccccc2cc1-c1nc(-c2ccccc2)cs1 | 105 | -2 | 88 | 23 | 99 | 11 | . | . | .
COC(=O)c1ccc(CNC(=O)c2ccccc2C(=O)NCC2(CBr)OCCO2)cc1 | 106 | . | . | . | . | . | . | . | .
SMILES | Pemphigus Ab inh | MEKK2mut PB1 HTS | MEKK2wt PB1 HTS | Apaf-1 inh | MEKK3 PB1 HTS | UBC13 polyUb | MEKK2wt confirm | MEKK2mut-MEK5 | MEKK3 confirm
O=[N+]([O-])c1ccc(O)c(C=Nc2ccc3c(c2)OCCO3)c1 | . | 1 | 99 | 15 | 142* | -6 | 97 | -6 | 100
Cc1onc(-c2ccccc2)c1C(=O)NC1CC1 | 117 | . | . | 2 | . | 6 | . | . | .
CCCN1C(=O)/C(=C\C=C2/Sc3ccccc3N2CCO)SC1=S | 120 | -17 | 33*[inhibitor] | 6 | 68*[inhibitor] | -93 | 90 | -8 | 96
COc1cc(C(=O)OCC2CC(c3ccccc3)=NO2)cc(OC)c1OC (stereo not drawn) | 99 | 280* | 93 | 9 | 101 | -16 | 100 | 0 | 104
CS(=O)(=O)N(Cc1ccccc1)c1ccc(C(=O)NCC2CCCO2)cc1 (stereo not drawn) | 100 | 5 | 112 | 8 | 123* | 5 | 100 | 1 | 100
CNCc1ccccc1Sc1cccc2ccccc12 | 103 | 2 | 122 | -1 | 154* | 16 | 125 | 12 | 104
CCOC(=O)Cc1csc(SCC(=O)N(CC(C)C)c2c(N)n(Cc3ccccc3)c(=O)[nH]c2=O)n1 | 94 | . | . | 6 | . | 1 | . | . | .
Cc1ccc(Cc2c(C)nc3nc(SCC(=O)NCc4ccco4)nn3c2C)cc1 | . | 6 | 129 | 2 | 122* | -4 | 100 | 3 | 106

Screening data deposited in PubChem by several laboratories.
